# From publication PMC7702297 (Journal of the American Chemical Society, 2020)
# Like-named read-outs stand apart in the source and are kept apart here.
# Assays:
# [1] = tested on: RAW 264.7 macrophage cells; assay: Protection from PMA-induced cytotoxicity; type: cell-based
# [2] = tested on: RAW 264.7 macrophage cells; assay: Intracellular ROS by DHE fluorescence in PMA-treated macrophages; type: cell-based; conditions: PMA 1 μg/mL 3 h; DHE 10 μM 30 min
# RAW 264.7 cells = assay: Cytotoxicity
# [3] = Conventional and cryogenic TEM of self-assembled nanostructures; type: physicochemical
# [4] = H2S release measured with H2S-sensitive electrochemical probe; type: physicochemical
# [5] = Nile Red assay, critical aggregation concentration; type: physicochemical; conditions: Nile Red fluorescence; 10 mM phosphate buffer pH 7.4, room temperature
# Procedure, shortened: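 Test compound dissolved in 10 mM phosphate buffer pH 7.4 at room temperature, where it self-assembles. Nile Red fluorescence intensity was recorded across a series of test compound concentrations. CAC was calculated from the rise in intensity with concentration, taken as Nile Red solubilisation in the hydrophobic domain.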
# Static light scattering = type: physicochemical; conditions: average
# [6] = PMA 2 μg/mL 3 h, Cys 800 μM, AdKOKOEE and AdKSKSE 200 μM (+ Cys), GYY4137 and Na2S 400 μM, Figure 4B
# [7] = conventional and cryo-TEM, PB 10 mM pH 7.4, 1 mM
compound,measurement,setting,value
"N[C@@H](CS)C(=O)O [Cys, cysteine, reference compound]",protective effect on viability of PMA-treated cells,[1]; [6],Neither treatment with Cys alone nor treatment with a combination of the non-H2S-releasing control peptide (AdKOKOEE) and Cys showed any protective effect
"C1COCCN1.COc1ccc(P(=S)(S)N2CCOCC2)cc1 (stereo not drawn) [GYY4137, reference compound]",protective effect on viability of PMA-treated cells,[1],Neither affected cell viability
"[Na+].[Na+].[S-2] [Na2S, sodium sulfide, reference compound]",protective effect on viability of PMA-treated cells,[1],Neither affected cell viability
"CCCCCCCCCCCCCC(=O)O[C@@H]1[C@@H](C)[C@@]2(O)[C@@H](C=C(CO)C[C@]3(O)C(=O)C(C)=C[C@@H]23)[C@@H]2C(C)(C)[C@]12OC(C)=O [PMA, phorbol 12-myristate 13-acetate]","ROS level (DHE red fluorescent signal) after PMA alone, versus untreated cells",[2],much brighter
same,concentration inducing significant cytotoxicity,RAW 264.7 cells; Figure 4A,≥ 1000 ng/mL
same,cell viability after PMA alone,RAW 264.7 cells; PMA 2 μg/mL,67%
AdKOKOEE,protective effect on viability of PMA-treated cells,[1]; [6],Neither treatment with Cys alone nor treatment with a combination of the non-H2S-releasing control peptide (AdKOKOEE) and Cys showed any protective effect
AdKSKSE,average length of short nanoworms,"[3]; conventional TEM, UA stained, PB 10 mM pH 7.4, 100 μM",33±2 nm
same,H2S release rate relative to AdKsKsEE,"[4]; Figure S13, both contain two SATO units and release similar amounts",somewhat faster
same,protective effect on viability of PMA-treated cells,[1]; [6],"some cell protective ability, but it was not as good as AdKSKSEE"
AdKSKSEE,critical aggregation concentration (CAC),[5],27 µM
same,average external diameter of crescent nanostructures,[3]; [7],28±3 nm
same,average width of crescent nanostructures,[3]; [7],5±1 nm
same,"aggregation number, estimate from nanocrescent volume",[3]; nanocrescent volume from TEM dimensions divided by estimated molecular volume,560
same,aggregation number (molecules per crescent nanostructure),Static light scattering,600
same,H2S release peaking time,"[4]; PHDC 1 mM + Cys 4 mM in PB at rt, electrochemical probe, average of three runs",125 ± 15 min
same,H2S release without Cys,"[4]; PHDC 1 mM in PB at rt, no Cys, electrochemical probe",minimal H2S was detected
same,cell viability on co-treatment with PMA,"[1]; PMA 2 μg/mL, AdKSKSEE 200 μM + Cys 800 μM, 3 h, three experiments with five replicates",95%
